According to ChEMBL document CHEMBL1275580, “Antifungal susceptibilities among different serotypes of Cryptococcus gattii and Cryptococcus neoformans” (2009):
In brackets after ≈: the same amount, converted by molar mass.

Tests used:
[1] = tested on: Cryptococcus gattii species complex; test: Antifungal activity against Cryptococcus gattii serotype B after 72 hrs by broth microdilution method; assay type: functional, Cryptococcus bacillisporus
In short: (§1)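 Isolates subcultured at least twice on Sabouraud dextrose agar; serotype by multiplex PCR, species confirmed on canavanine-glycine-bromothymol blue medium. CLSI M27-A2 broth microdilution in RPMI 1640 with MOPS, pH 7.0. Inoculum 0.5–2.5 × 10^3 cells/ml, 35°C. Final drug range 0.015–8 or 0.25–64 μg/ml. MIC at 72 h read as 50% turbidity reduction versus growth control, or 100% inhibition for the polyene.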

Cryptococcus neoformans [2] = test: Antifungal activity against Cryptococcus neoformans serotype A after 72 hrs by broth microdilution method; assay type: functional
In short: (§2)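 Isolates subcultured at least twice on Sabouraud dextrose agar; serotype assigned by multiplex PCR, species confirmed on canavanine-glycine-bromothymol blue medium. CLSI M27-A2 broth microdilution in RPMI 1640 buffered to pH 7.0 with MOPS, inoculum 0.5 × 10^3 to 2.5 × 10^3 cells/ml, 35°C. Final drug ranges were 0.015–8 or 0.25–64 μg/ml depending on agent. MIC read at 72 h as 50% turbidity reduction versus growth control, or as 100% inhibition for the polyene. C. krusei ATCC 6258 and C. parapsilosis ATCC 22019 served as QC strains.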

[3] = tested on: Cryptococcus gattii species complex; test: Antifungal activity against Cryptococcus gattii after 72 hrs by broth microdilution method; assay type: functional, Cryptococcus bacillisporus; in short: as §1
[4] = tested on: Cryptococcus gattii species complex; test: Antifungal activity against Cryptococcus gattii serotype C after 72 hrs by broth microdilution method; assay type: functional, Cryptococcus bacillisporus; in short: as §1
Cryptococcus neoformans [5] = test: Antifungal activity against Cryptococcus neoformans after 72 hrs by broth microdilution method; assay type: functional; in short: as §2
Cryptococcus neoformans [6] = test: Antifungal activity against Cryptococcus neoformans serotype AD after 72 hrs by broth microdilution method; assay type: functional; in short: as §2
Cryptococcus neoformans [7] = test: Antifungal activity against Cryptococcus neoformans serotype D after 72 hrs by broth microdilution method; assay type: functional; in short: as §2

SMILES | MIC50 [1] [µg/mL] | MIC90 [1] [µg/mL] | MIC50 (Cryptococcus neoformans [2]) [µg/mL] | MIC90 (Cryptococcus neoformans [2]) [µg/mL] | MIC50 [3] [µg/mL] | MIC90 [3] [µg/mL] | MIC50 [4] [µg/mL] | MIC90 [4] [µg/mL] | MIC50 (Cryptococcus neoformans [5]) [µg/mL] | MIC90 (Cryptococcus neoformans [5]) [µg/mL] | MIC50 (Cryptococcus neoformans [6]) [µg/mL] | MIC90 (Cryptococcus neoformans [6]) [µg/mL] | MIC50 (Cryptococcus neoformans [7]) [µg/mL] | MIC90 (Cryptococcus neoformans [7]) [µg/mL] | MIC (Cryptococcus neoformans [7]) [µg/mL] | MIC [4] [µg/mL] | MIC (Cryptococcus neoformans [5]) [µg/mL] | MIC (Cryptococcus neoformans [6]) [µg/mL]
C[C@@H]1[C@H](O)[C@@H](C)/C=C/C=C/C=C/C=C/C=C/C=C/C=C/[C@H](O[C@@H]2O[C@H](C)[C@@H](O)[C@H](N)[C@@H]2O)C[C@@H]2O[C@](O)(C[C@@H](O)C[C@@H](O)[C@H](O)CC[C@@H](O)C[C@@H](O)CC(=O)O[C@H]1C)C[C@H](O)[C@H]2C(=O)O [AMPHOTERICIN B] | 0.25 (≈ 0.271 µM) | 0.25 (≈ 0.271 µM) | 0.25 (≈ 0.271 µM) | 0.5 (≈ 0.541 µM) | 0.25 (≈ 0.271 µM) | 0.25 (≈ 0.271 µM) | 0.25 (≈ 0.271 µM) | 0.5 (≈ 0.541 µM) | 0.25 (≈ 0.271 µM) | 0.5 (≈ 0.541 µM) | 0.25 (≈ 0.271 µM) | 0.25 (≈ 0.271 µM) | – | – | – | – | – | –
OC(Cn1cncn1)(Cn1cncn1)c1ccc(F)cc1F [FLUCONAZOLE] | 2 (≈ 6.53 µM) | 8 (≈ 26.1 µM) | 2 (≈ 6.53 µM) | 4 (≈ 13.1 µM) | 2 (≈ 6.53 µM) | 8 (≈ 26.1 µM) | 2 (≈ 6.53 µM) | 4 (≈ 13.1 µM) | 2 (≈ 6.53 µM) | 4 (≈ 13.1 µM) | 2 (≈ 6.53 µM) | 4 (≈ 13.1 µM) | – | – | – | – | – | –
Nc1nc(=O)[nH]cc1F [FLUCYTOSINE] | 2 (≈ 15.5 µM) | 4 (≈ 31 µM) | 4 (≈ 31 µM) | 4 (≈ 31 µM) | 2 (≈ 15.5 µM) | 8 (≈ 62 µM) | 2 (≈ 15.5 µM) | 8 (≈ 62 µM) | 4 (≈ 31 µM) | 8 (≈ 62 µM) | 4 (≈ 31 µM) | 8 (≈ 62 µM) | 4 (≈ 31 µM) | 8 (≈ 62 µM) | – | – | – | –
C[C@@H](c1nc(-c2ccc(C#N)cc2)cs1)[C@](O)(Cn1cncn1)c1cc(F)ccc1F [ISAVUCONAZOLE] | 0.03 (≈ 0.0686 µM) | 0.06 (≈ 0.137 µM) | 0.03 (≈ 0.0686 µM) | 0.125 (≈ 0.286 µM) | 0.03 (≈ 0.0686 µM) | 0.06 (≈ 0.137 µM) | < 0.015 | 0.03 (≈ 0.0686 µM) | < 0.015 | 0.06 (≈ 0.137 µM) | < 0.015 | 0.03 (≈ 0.0686 µM) | < 0.015 | 0.03 (≈ 0.0686 µM) | < 0.015 | < 0.015 | < 0.015 | < 0.015
CC[C@@H]([C@H](C)O)n1ncn(-c2ccc(N3CCN(c4ccc(OC[C@@H]5CO[C@@](Cn6cncn6)(c6ccc(F)cc6F)C5)cc4)CC3)cc2)c1=O [POSACONAZOLE] | 0.03 (≈ 0.0428 µM) | 0.125 (≈ 0.178 µM) | 0.06 (≈ 0.0856 µM) | 0.25 (≈ 0.357 µM) | 0.03 (≈ 0.0428 µM) | 0.125 (≈ 0.178 µM) | 0.03 (≈ 0.0428 µM) | 0.06 (≈ 0.0856 µM) | 0.03 (≈ 0.0428 µM) | 0.06 (≈ 0.0856 µM) | 0.03 (≈ 0.0428 µM) | 0.06 (≈ 0.0856 µM) | < 0.015 | 0.06 (≈ 0.0856 µM) | < 0.015 | – | – | –
C[C@@H](c1ncncc1F)[C@](O)(Cn1cncn1)c1ccc(F)cc1F [VORICONAZOLE] | 0.125 (≈ 0.358 µM) | 0.25 (≈ 0.716 µM) | 0.06 (≈ 0.172 µM) | 0.25 (≈ 0.716 µM) | 0.125 (≈ 0.358 µM) | 0.25 (≈ 0.716 µM) | 0.125 (≈ 0.358 µM) | 0.25 (≈ 0.716 µM) | 0.06 (≈ 0.172 µM) | 0.25 (≈ 0.716 µM) | 0.06 (≈ 0.172 µM) | 0.125 (≈ 0.358 µM) | 0.03 (≈ 0.0859 µM) | 0.25 (≈ 0.716 µM) | – | – | – | –
